Results from ChEMBL document CHEMBL4261491, “Synthesis and synergistic antifungal effects of monoketone derivatives of curcumin against fluconazole-resistant Candida spp” (Medchemcomm, 2017).
Values after ≈ are worked out from the molar mass of the structure shown.

Experiments:
[1] = Cytotoxicity against HUVEC assessed as cell viability at 32 ug/ml after 24 hrs by MTT assay relative to control; type: cell-based; conditions: human, HUVEC cells; read-out: Activity
How it was run: (§1)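 HUVECs grown in DMEM with 10% FCS and 100 μg ml–1 streptomycin, 5% CO2, 37 °C. Cells exposed to compounds at 16 and 32 μg ml–1 for 24 h, then incubated with MTT solution (5 mg ml–1) for 3 h. Optical density read at 570 nm. Viability expressed as percentage relative to drug-free control.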

Pichia kudriavzevii [2] = test: Antifungal activity against fluconazole-resistant Candida krusei clinical isolate 2159 by broth microdilution method; type: functional
How it was run: (§2)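 Broth microdilution per CLSI/NCCLS M27-A2 against FLC-resistant clinical isolates. MIC80 read for each compound alone and with fluconazole at 8.0 μg ml–1. C. albicans ATCC 90028 served as quality control. Curcumin was the positive control.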

Candida albicans [3] = test: Antifungal activity against fluconazole-resistant Candida albicans clinical isolate 103 in presence of 8 ug/ml fluconazole by broth microdilution method; type: functional; conditions: for MIC80: Candida albicans, isolate 103; how it was run: as §2
Candida albicans [4] = test: Antifungal activity against fluconazole-resistant Candida albicans clinical isolate 103 by broth microdilution method; type: functional; how it was run: as §2
Candida tropicalis [5] = test: Antifungal activity against fluconazole-resistant Candida tropicalis clinical isolate 087 in presence of 8 ug/ml fluconazole by broth microdilution method; type: functional; conditions: for MIC80: Candida tropicalis, isolate 087; how it was run: as §2
[6] = Cytotoxicity against HUVEC assessed as cell viability at 16 ug/ml after 24 hrs by MTT assay relative to control; type: cell-based; conditions: human, HUVEC cells; read-out: Activity; how it was run: as §1
Pichia kudriavzevii [7] = test: Antifungal activity against fluconazole-resistant Candida krusei clinical isolate 2159 in presence of 8 ug/ml fluconazole by broth microdilution method; type: functional; conditions: for MIC80: Pichia kudriavzevii, isolate 2159; how it was run: as §2
Candida tropicalis [8] = test: Antifungal activity against fluconazole-resistant Candida tropicalis clinical isolate 087 by broth microdilution method; type: functional; how it was run: as §2

Compound	viability at 24 h, 32 ug/ml [1] [%]	MIC80 (Pichia kudriavzevii [2]) [µg/mL]	fractional inhibitory concentration index (FICI) (Candida albicans [3])	MIC80 (Candida albicans [3]) [µg/mL]	MIC80 (Candida albicans [4]) [µg/mL]	fractional inhibitory concentration index (FICI) (Candida tropicalis [5])	MIC80 (Candida tropicalis [5]) [µg/mL]	viability at 24 h, 16 ug/ml [6] [%]	fractional inhibitory concentration index (FICI) (Pichia kudriavzevii [7])	MIC80 (Pichia kudriavzevii [7]) [µg/mL]	MIC80 (Candida tropicalis [8]) [µg/mL]
COc1ccc(/C=C/C(=O)/C=C/c2ccc(OC)c(OC)c2)cc1OC	55	> 64	>1.06	> 64	> 64	0.125	4	67	>1.06	> 64	> 64
COc1ccc(/C=C/C(=O)/C=C/c2ccc(OC)cc2)cc1		> 64	>1.06	> 64	> 64	>1.06	> 64		>1.06	> 64	> 64
O=C(/C=C/c1ccc(Cl)cc1)/C=C/c1ccc(Cl)cc1		> 64	>1.06	> 64	> 64	0.313	16		>1.06	> 64	> 64
O=C(/C=C/c1ccc(Br)cc1)/C=C/c1ccc(Br)cc1		> 64	>1.06	> 64	> 64	0.563	32		>1.06	> 64	> 64
O=C(/C=C/c1ccc2c(c1)OCO2)/C=C/c1ccc2c(c1)OCO2	71	> 64	0.563	32	> 64	0.313	16	88	0.094	2	> 64
O=C(/C=C/c1c(Cl)cccc1Cl)/C=C/c1c(Cl)cccc1Cl		> 64	>1.06	> 64	> 64	>1.06	> 64		>1.06	> 64	> 64
O=C(/C=C/c1ccc(Cl)c(Cl)c1)/C=C/c1ccc(Cl)c(Cl)c1		> 64	>1.06	> 64	> 64	>1.06	> 64		>1.06	> 64	> 64
O=C(/C=C/c1ccc(O)cc1)/C=C/c1ccc(O)cc1	75	> 64	>1.06	> 64	> 64	0.188	8	87	>1.06	> 64	> 64
O=C(/C=C/c1ccco1)/C=C/c1ccco1		> 64	>1.06	> 64	> 64	0.313	16		>1.06	> 64	> 64
COc1ccc(/C=C2\CC/C(=C\c3ccc(OC)cc3)C2=O)cc1		> 64	>1.06	> 64	> 64	1.06	64		>1.06	> 64	> 64
CN(C)c1ccc(/C=C/C(=O)/C=C/c2ccc(N(C)C)cc2)cc1		> 64	>1.06	> 64	> 64	0.563	32		>1.06	> 64	> 64
COc1cc(/C=C/C(=O)CC(=O)/C=C/c2ccc(O)c(OC)c2)ccc1O [CURCUMIN]	22		0.188	8		0.188	8	80	0.188	8	
O=C(/C=C/c1ccc(Cl)cc1Cl)/C=C/c1ccc(Cl)cc1Cl		> 64	>1.06	> 64	> 64	0.313	16		>1.06	> 64	> 64
COc1cccc(/C=C2\CC/C(=C\c3cccc(OC)c3OC)C2=O)c1OC		> 64	>1.06	> 64	> 64	>1.06	> 64		>1.06	> 64	> 64
COc1ccc(/C=C2\CC/C(=C\c3ccc(OC)c(OC)c3)C2=O)cc1OC		> 64	>1.06	> 64	> 64	0.313	16		>1.06	> 64	> 64
O=C1/C(=C/c2ccc3c(c2)OCO3)CC/C1=C\c1ccc2c(c1)OCO2		> 64	>1.06	> 64	> 64	1.06	64		>1.06	> 64	> 64
CN(C)c1ccc(/C=C2\CC/C(=C\c3ccc(N(C)C)cc3)C2=O)cc1		> 64	>1.06	> 64	> 64	1.06	64		>1.06	> 64	> 64
COc1ccc(/C=C/C(=O)/C=C/c2ccc(OC)c(O)c2)cc1O		> 64	0.563	32	> 64	0.188	8		>1.06	> 64	> 64
O=C(/C=C(O)/C=C/c1ccc(O)c(O)c1)/C=C/c1ccc(O)c(O)c1		4 (≈ 11.8 µM)	0.125	4	64 (≈ 188 µM)	0.125	4		0.563	2	64 (≈ 188 µM)
